We go through 13 compounds from ChEMBL document CHEMBL1136957, “Semisynthesis and antiproliferative evaluation of a series of 3'-aminoflavones” (Bioorg Med Chem Lett, 2009).

The structures appear in SMILES notation. Calls of active or inactive are those of the source. No cut-off for these calls is given here.

Experiment [1] relates to KB. The experiment is described as follows: Cytotoxicity against human KB cells after 72 hrs by MTS assay. The class given is functional, cell-based. (In general: Tetrazolium assays rely on reduction of a dye to a coloured formazan, in cell work by metabolically active cells.)
In experiment [2] the test system is HL-60. The experiment is described as follows: Induction of apoptosis in human HL60 cells assessed as caspase 3/7 activation at 0.1 uM relative to control. Type of experiment: functional. Summed up:
(§1)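 Apoptosis read in HL60 human leukemia cells as caspase 3/7 activity, using DEVD-AMC as substrate. Reported as the optimal compound concentration with fold activation.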

Experiment [3] in a line: Ratio of IC50 for drug to deoxypodophyllotoxin for tubulin assembly. The gist of the method:
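Inhibition of tubulin assembly was run by the Zavala and Guénard method. Compounds were screened at 6.6 × 10^-5 M, and an IC50 was determined only for the most antiproliferative ones. The value is that IC50 divided by the IC50 of deoxypodophyllotoxin, the reference.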

A short description of experiment [4]: Inhibition of tubulin assembly. Summed up: (§2)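 Tubulin assembly inhibition run by the Zavala and Guenard method. Reported as percent inhibition at 6.6 x 10^-5 M, or as IC50 for selected compounds.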
In experiment [5] the test system is KB. In words: Cytotoxicity against human KB cells at 1 uM after 72 hrs by MTS assay. The class given is functional.
In experiment [6] the test system is HL-60. The experiment is described as follows: Induction of apoptosis in human HL60 cells assessed as caspase 3/7 activation at 1 uM relative to control. The class given is functional. Summed up: as §1
The test system of experiment [7] is HL-60. The experiment is described as follows: Induction of apoptosis in human HL60 cells assessed as caspase 3/7 activation at 100 uM relative to control. Type of experiment: functional. The gist of the method:
as §1

The test system of experiment [8] is HL-60. The experiment is described as follows: Induction of apoptosis in human HL60 cells assessed as caspase 3/7 activation at 10 uM relative to control. Type of experiment: functional. The gist of the method: as §1
The nature of experiment [9]: Inhibition of tubulin assembly at 66 uM. Summed up: as §2

For orientation: IC50 means the concentration needed to halve the response being measured. Usually inhibition stands for the share of the control response that was lost under treatment. Low values mean a response near the control, high ones a response far below the control. As to `COc1ccc(-c2oc3c(OC)c(OC)c(OC)c(O)c3c(=O)c2OC)cc1O`, the concentration for half-maximal inhibition (IC50) in experiment [1] was 0.02 µM; in experiment [4] it was 10 µM. The “fold change (FC)” value in experiment [2] turned out to be 5.7. For the same compound, the Ratio IC50 in [3] was found to be 3. In experiment [5], this compound registered an inhibition at 1 µM of 92%.
The compound `COc1ccc(-c2cc(=O)c3c(O)c(OC)c(OC)c(OC)c3o2)cc1[N+](=O)[O-]` came in with an inhibition at 1 µM in experiment [5] of 2%.
For `COc1ccc(-c2oc3c(OC)c(OC)c(OC)c(O)c3c(=O)c2Br)cc1N`, the “fold change (FC)” value in [6] is on record as 3.6. Moreover, in experiment [5], the inhibition at 1 µM amounted to 55%.
`COc1ccc(-c2cc(=O)c3c(O)cc(O)cc3o2)cc1N`: the “fold change (FC)” value in experiment [7] came to 4. This compound also showed an inhibition at 1 µM in experiment [5] of 7%.
Take `COc1ccc(-c2cc(=O)c3c(O)c(OC)c(OC)c(OC)c3o2)cc1` [GARDENIN B]: the “fold change (FC)” value in experiment [7] turned out to be 3.8. This compound also gave an inhibition at 1 µM in experiment [5] of 28%.
`COc1ccc(-c2oc3c(OC)c(OC)c(OC)c(O)c3c(=O)c2Br)cc1[N+](=O)[O-]` came in with an inhibition at 1 µM in experiment [5] of 23%.
As to `COc1ccc(-c2cc(=O)c3c(OC)c(OC)c(OC)c(OC)c3o2)cc1[N+](=O)[O-]`, the inhibition at 1 µM in [5] was 3%.
Regarding `COc1cc(O)c2c(=O)cc(-c3ccc(OC)c(N)c3)oc2c1`, the “fold change (FC)” value in experiment [7] was “inactive”. Further, at 1 µM the inhibition in experiment [5] was 30%.
On to `COc1ccc(-c2cc(=O)c3c(OC)c(OC)c(OC)c(OC)c3o2)cc1N`, for which, in experiment [7], the “fold change (FC)” value was “inactive”. This compound showed an inhibition at 1 µM in [5] of 6%.
In the case of `COc1ccc(-c2cc(=O)c3c(O)c(OC)c(OC)c(OC)c3o2)cc1O`, the values for the 50% inhibitory concentration (IC50) in [1] and in experiment [4] were 0.08 µM and 86 µM, respectively. Further, the figures for the “fold change (FC)” value in [8] and in [6] were 5.2 and 3.8, respectively. In addition, the Ratio IC50 in experiment [3] was found to be 27.
In turn, `COc1ccc(-c2cc(=O)c3c(O)c(OC)c(OC)c(OC)c3o2)cc1N` gave a half-maximal inhibitory concentration (IC50) in experiment [1] of 0.16 µM. Besides, the “fold change (FC)” value in experiment [6] came to 6. In [9], this compound had an inhibition of 27%. In [5], this compound yielded an inhibition at 1 µM of 83%.
`COc1ccc(-c2oc3c(OC)c(OC)c(OC)c(O)c3c(=O)c2Cl)cc1N` displayed an IC50 in experiment [1] of 0.14 µM. For the same compound, the “fold change (FC)” value in experiment [6] was 4.5. Further, the inhibition in experiment [9] turned out to be 15%. For the same compound, testing at 1 µM in experiment [5] gave an inhibition of 86%.
In the case of `COc1ccc(-c2cc(=O)c3c(OC)c(OC)c(OC)c(OC)c3o2)cc1` [TANGERETIN], in experiment [7], the “fold change (FC)” value was “inactive”. The same compound gave an inhibition at 1 µM in experiment [5] of 12%.
